≈ marks a conversion by molar mass, not a printed value. Bounds are passed on as bounds.

Series [1] can be described thus: Inhibition of human soluble epoxide […] using fluorescent CMNPC as substrate after 10 mins by fluorometric assay. The method in brief:
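Recombinant human sEH, expressed in Sf9 cells via baculovirus with a His tag that was later removed, purified by metal-affinity and anion-exchange chromatography. Enzyme at 1 nM final, preincubated with inhibitor 10 min at 30 °C in 25 mM Bis-Tris/HCl pH 7.0. CMNPC then added at 5 μM. 6-Methoxy-2-naphthaldehyde fluorescence (ex 330/em 465 nm) followed for 10 min. IC50 by regression of at least six points; mean of three runs.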

Series [2] is described as follows: Aqueous solubility of the compound in […] phosphate buffer at pH 7.4. Type of series: physicochemical. The method in brief: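 Light-scattering method at 25± 1.5 °C. Compound in DMSO was added at varying concentrations to 0.1 M sodium phosphate, pH 7.4, at 5:95 (v/v) DMSO:buffer. Insolubility was read as the rise in turbidity, measured as optical density at 650 nm.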

Series [3] in a line: Aqueous solubility of the compound in […] phosphate buffer at pH 7.4 relative to AUDA. It counts as physicochemical.

The IC50 is the point on the concentration scale where inhibition reaches its midpoint. `CC(C)(C)C1CCC(C(=O)NCCCc2ccccc2)CC1` (stereo unspecified) had an IC50 in series [1] of 58 nM. The same measure, in the same setting: for `O=C(NCc1ccccc1)C12CC3CC(CC(C3)C1)C2` the value was over 1000 nM; for `O=C(NCCCc1ccccc1)C1CCCO1` (stereo unspecified), over 1000 nM; for `COc1ccc(NC(=O)C23CC4CC(CC(C4)C2)C3)cc1`, over 1000 nM. On the same count and under the same terms, the same measure for `COC(=O)c1ccc(CCNC(=O)C23CC4CC(CC(C4)C2)C3)cc1`: 230 nM; for `O=C(NCCCc1ccccc1)C1CCc2ccccc2C1` (stereo unspecified): 15 nM.

Broadly, the solubility is the dissolved amount per volume that the medium holds. A lower solubility goes with little dissolved substance. As to `COC(=O)c1ccc(CNC(=O)c2ccc3cc(O)ccc3c2)cc1`, the IC50 in series [1] turned out to be 1.8 nM. In addition, in series [2], the solubility amounted to 31 µM (≈ 10.4 µg/mL). The matching figures for `COC(=O)c1ccc(CNC(=O)c2ccc3cc(OC)ccc3c2)cc1`: 2.4 nM and 15 µM (≈ 5.24 µg/mL).

Take `O=C(NCCc1ccccc1)C12CC3CC(CC(C3)C1)C2`: 230 nM corresponded to half-maximal inhibition in series [1] (IC50). On the same count and under the same terms, for `O=C(NCCCc1ccccc1)C1CCC(C(F)(F)F)CC1` (stereo unspecified) the value was 64 nM. Still for that read-out and setting: the same measure for `O=C(NCCCc1ccccc1)C1(c2ccccc2)CCCC1`: over 1000 nM.

In the case of `COC(=O)c1ccc(CNC(=O)C2CCc3ccccc3C2)cc1` (stereo unspecified), the half-inhibitory concentration (IC50) in series [1] was determined as 2.1 nM. This compound also returned a solubility in series [2] of 125 µM (≈ 40.4 µg/mL). Further, in series [3], the “fold change (FC)” value was determined as 2. Turning to `CCOC(=O)c1ccc(NC(=O)C23CC4CC(CC(C4)C2)C3)cc1`, the IC50 in series [1] stood at 101 nM. Still for that read-out and setting: for `COC(=O)C1CCCCC1C(=O)NCCCc1ccccc1` (stereo unspecified) the value was over 1000 nM; for `CN(CCCc1ccccc1)C(=O)C12CC3CC(CC(C3)C1)C2`, 723 nM; for `O=C(NCCCc1ccccc1)C1CCCC1`, over 1000 nM. Still for that read-out and setting: for `O=C1CCC(C(=O)NCCCc2ccccc2)CC1` the value was over 1000 nM; for `O=C(O)C1CCC(C(=O)NCCCc2ccccc2)CC1` (stereo unspecified), over 1000 nM; for `O=C(NCCCc1ccccc1)C1(c2ccccc2)CC1`, over 1000 nM. In series [1], `O=C(NCCCc1ccccc1)C1CC1` displayed an IC50 of over 1000 nM. Same read-out and setting: the same measure for `COC(=O)c1ccc2cc(NC(=O)C34CC5CC(CC(C5)C3)C4)ccc2c1`: 65 nM; for `O=C(NCCCc1ccccc1)C12CC3CC(CC(C3)C1)C2`: 41 nM; for `O=C(NCCCc1ccccc1)C1CCCCC1`: 235 nM. Consider `COC(=O)c1ccc(CNC(=O)C23CC4CC(CC(C4)C2)C3)cc1`, for which, in series [1], the IC50 is 9.1 nM. The solubility in series [2] came to 125 µM (≈ 40.9 µg/mL). In addition, the “fold change (FC)” value in series [3] came out at 2. For the compound `O=C(NCCCc1ccccc1)C1CC=CCC1` (stereo unspecified), in series [1], half-maximal inhibition (IC50) required 222 nM. In other words, the sub-micromolar range. As for `COC(=O)c1ccc(CNC(=O)c2ccc3ccccc3c2)cc1`, half-maximal inhibition in series [1] (IC50) was put at 6.6 nM. The solubility in series [2] amounted to 31 µM (≈ 9.9 µg/mL). The compound `O=C(O)CCCCCCCCCCCNC(=O)NC12CC3CC(CC(C3)C1)C2` gave a solubility in series [2] of 63 µM (≈ 24.7 µg/mL). In series [1], `O=C(NCCCc1ccccc1)C1CCC(O)CC1` (stereo unspecified) showed an IC50 of over 1000 nM. The same measure, in the same setting: for `COC(=O)C1C2C=CC(C2)C1C(=O)NCCCc1ccccc1` (stereo unspecified) the value was over 1000 nM.

As to `COC(=O)C1CCC(C(=O)NCCCc2ccccc2)CC1` (stereo unspecified), 78 nM corresponded to half-maximal inhibition in series [1] (IC50). The same measure, in the same setting: the same measure for `O=C(NCCCc1ccccc1)[C@@H]1C[C@H]1c1ccccc1` (relative stereo): 288 nM; for `O=C(NCCCCc1ccccc1)C12CC3CC(CC(C3)C1)C2`: 180 nM; for `O=C(NCCCc1ccccc1)C1CCC(CO)CC1` (stereo unspecified): 243 nM. Still for that read-out and setting: the same measure for `O=C(NCCCc1ccccc1)C1CCOCC1`: over 1000 nM.

For the origin of these results see ChEMBL document CHEMBL1687925, “Structure-activity relationships of cycloalkylamide derivatives as inhibitors of the soluble epoxide hydrolase” (J Med Chem, 2011).
